{"data": "Assay results gathered from unrelated publications", "target": "STE20/SPS1-related proline-alanine-rich protein kinase (STK39, Homo sapiens, UniProt Q9UEW8)", "note": "Lines come from different studies, so protocols differ."}
{"SMILES": "C[C@@H]1CCN(c2nccc(-c3cnn4ncccc34)n2)C1", "observed": "binding", "tested at": "1 µM", "remaining binding [%]": 59}
{"SMILES": "O=C(Nc1c[nH]nc1C(=O)NC1CCNCC1)c1cc(F)cc(F)c1", "observed": "binding", "method": "competition with immobilised ligand", "tested at": "1 µM", "remaining binding [%]": 67}
{"SMILES": "N#CC1(c2ccccn2)CCN(Cc2cc(C(=O)N3CCCC3)c(=O)n3ccccc23)CC1", "observed": "cell-free assay", "method": "competition with immobilised ligand", "tested at": "1 µM", "remaining binding [%]": 75}
{"SMILES": "COc1cnc(Nc2cccc(S(N)(=O)=O)c2)nc1N1CCN(c2ccccc2)C(=O)C1", "observed": "binding", "method": "competition with immobilised ligand", "tested at": "1 µM", "remaining binding [%]": 99}
{"SMILES": "Cc1cc(NC(=O)c2cccc(S(F)(F)(F)(F)F)c2)cc(-n2ccn3nc(-c4cccnc4)cc23)c1", "observed": "cell-free assay", "method": "competition with immobilised ligand", "tested at": "1 µM", "remaining binding [%]": 100}
{"SMILES": "C[C@@H](c1ccc(-n2cnc3c(N)ncnc32)cc1)N1CCc2nn(C)c(Cc3ccccc3)c2C1=O", "observed": "binding", "method": "competition with immobilised ligand", "tested at": "0.1 µM", "remaining binding [%]": 84}
{"SMILES": "O=C(c1ccc(Nc2ncc(Cl)c(-c3ccc(Cl)s3)n2)cc1)N1CCC(N2CCCC2)CC1", "observed": "binding", "method": "competition with immobilised ligand", "tested at": "1 µM", "remaining binding [%]": 48}
{"SMILES": "CCN1CCN(Cc2ccc(C(=O)Nc3ccc(C)c(Oc4ccc5c(c4)CC(=O)N5)c3)cc2C(F)(F)F)CC1", "observed": "binding", "method": "competition with immobilised ligand", "tested at": "1 µM", "remaining binding [%]": 68}
{"SMILES": "FC(F)(F)c1ccc2c(c1)nc(-c1cccnc1)n2C1CC1", "observed": "cell-free assay", "method": "competition with immobilised ligand", "tested at": "1 µM", "remaining binding [%]": 100}
{"SMILES": "Cc1cnn2ncc(-c3ccnc(N(C)C)n3)c2c1", "observed": "binding", "tested at": "1 µM", "remaining binding [%]": 100}
{"SMILES": "O=C(Nc1cccnn1)N1CCC(=Cc2cccc(Oc3ccc(C(F)(F)F)cn3)c2)CC1", "observed": "cell-free assay", "method": "competition with immobilised ligand", "tested at": "1 µM", "remaining binding [%]": 100}
{"SMILES": "CNC(=O)[C@@H]1CC[C@@H](n2c(-c3ccc4cnccc4c3)nc3ccc(C(=O)NCc4cccc(C(N)=O)c4)cc32)C1", "observed": "binding", "method": "competition with immobilised ligand", "tested at": "1 µM", "remaining binding [%]": 100}
{"SMILES": "CCCOc1ccc([C@@H]2[C@@H](C(=O)O)[C@H](c3ccc4c(c3)OCO4)CN2CC(=O)Nc2c(CC)cccc2CC)cc1", "observed": "cell-free assay", "method": "competition with immobilised ligand", "tested at": "1 µM", "remaining binding [%]": 78}
{"SMILES": "CN(CCCC(F)(F)F)c1nccc(-c2cnn3ncccc23)n1", "observed": "binding", "tested at": "1 µM", "remaining binding [%]": 82}
{"SMILES": "O=C(NCCCN1CCOCC1)c1ccc(Nc2nccc(-c3cc4ccccc4s3)n2)cc1", "observed": "binding", "method": "competition with immobilised ligand", "tested at": "1 µM", "remaining binding [%]": 73}
{"SMILES": "N[C@@H]1CCN(c2nccc(-c3cnn4ncccc34)n2)C1", "observed": "binding", "tested at": "1 µM", "remaining binding [%]": 100}
{"SMILES": "Nc1ncc2c(n1)-c1c([nH]c3ccc(C#CC4CC4)cc13)CCCC2", "observed": "binding", "method": "competition with immobilised ligand", "tested at": "1 µM", "remaining binding [%]": 53}
{"SMILES": "COc1ccnn2ncc(-c3ccnc(N(C)C)n3)c12", "observed": "binding", "tested at": "1 µM", "remaining binding [%]": 49}
{"SMILES": "Cc1cnc(Nc2ccc(C(=O)N3CCC(N4CCCC4)CC3)cc2)nc1-c1cc2ccccc2s1", "observed": "binding", "method": "competition with immobilised ligand", "tested at": "1 µM", "remaining binding [%]": 53}
{"SMILES": "Cn1nc(C(F)(F)F)cc1-c1cnc(N2CCc3cc(S(=O)(=O)Nc4c(F)cc(Cl)cc4F)cc(N4CCCC4=O)c32)nc1", "observed": "cell-free assay", "method": "competition with immobilised ligand", "tested at": "1 µM", "remaining binding [%]": 91}
{"SMILES": "CN(c1nccc(-c2cnn3ncccc23)n1)C1CC1", "observed": "binding", "tested at": "1 µM", "remaining binding [%]": 100}
